Test results reported in ChEMBL document CHEMBL5335796, “Novel Psilocin Prodrugs with Altered Pharmacological Properties as Candidate Therapies for Treatment-Resistant Anxiety Disorders” (J Med Chem, 2024).
Active and inactive are the calls of the source. No cut-off for these calls is given here.

Columns and labels:
[1] = Drug metabolism in po dosed C57BL/6 mouse assessed as psilocin formation measured upto 24 hrs by LC-MS analysis; assay type: ADME, organism-based; conditions: in vivo, dose 1-10 mg/kg
[2] = Drug metabolism in C57BL/6 mouse assessed as psilocin formation at 1 mg/kg, iv measured upto 24 hrs by LC-MS analysis; assay type: ADME, organism-based; conditions: in vivo
[3] = Metabolic stability in human liver S9 fraction assessed as half life at 2.5 uM measured upto 120 mins in presence of NADPH by LC-MS analysis; assay type: ADME, subcellular; conditions: for t1/2: s9, 2 h, 2.5 µM
Procedure, shortened: (§1)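 2.5 μM compound at 37 °C in 50 mM potassium phosphate pH 7.4 with 3 mM MgCl2, 1 mM EDTA and an NADPH regenerating system. […] Sampled at 0–120 min in 20-min steps, acetonitrile quench, LC-MS of parent. T1/2 from one-phase exponential decay fit.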

[4] = Metabolic stability in human liver microsomes assessed as half life at 2.5 uM measured upto 120 mins in presence of NADPH by LC-MS analysis; assay type: ADME, Microsome; conditions: for t1/2: microsomes, 2 h, 2.5 µM; procedure, shortened: as §1
[5] = Metabolic stability in human intestine S9 fraction assessed as half life at 2.5 uM measured upto 120 mins in presence of NADPH by LC-MS analysis; assay type: ADME, subcellular; conditions: s9, 2 h; procedure, shortened: as §1
[6] = Metabolic stability in human intestine microsomes assessed as half life at 2.5 uM measured upto 120 mins in presence of NADPH by LC-MS analysis; assay type: ADME, Microsome; conditions: 2 h; procedure, shortened: as §1
[7] = Metabolic stability in human serum assessed as half life at 2.5 uM measured upto 120 mins in presence of NADPH by LC-MS analysis; assay type: ADME, cell-free; conditions: 2 h; procedure, shortened: as §1
[8] = Drug metabolism in human liver S9 fraction assessed as psilocin formation at 2.5 uM after 120 mins by LC-MS analysis; assay type: ADME, subcellular; conditions: s9, 2 h
Procedure, shortened: (§2)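 2.5 μM compound in 50 mM potassium phosphate pH 7.4 with 3 mM MgCl2, 1 mM EDTA and an NADPH regenerating system. Incubated at 37 °C with human liver or intestinal S9 or microsomes (400 μg/mL protein) or 10% human AB serum. Acetonitrile quench, then LC-MS; psilocin concentration read at 120 min.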

[9] = Drug metabolism in human liver microsomes assessed as psilocin formation at 2.5 uM after 120 mins by LC-MS analysis; assay type: ADME, Microsome; conditions: 2 h; procedure, shortened: as §2
[10] = Drug metabolism in human intestine S9 fraction assessed as psilocin formation at 2.5 uM after 120 mins by LC-MS analysis; assay type: ADME, subcellular; conditions: s9, 2 h; procedure, shortened: as §2
[11] = Drug metabolism in human intestine microsomes assessed as psilocin formation at 2.5 uM after 120 mins by LC-MS analysis; assay type: ADME, Microsome; conditions: 2 h; procedure, shortened: as §2
[12] = Drug metabolism in human serum assessed as psilocin formation at 2.5 uM after 120 mins by LC-MS analysis; assay type: ADME, cell-free; conditions: 2 h; procedure, shortened: as §2
[13] = Drug metabolism in C57BL/6 mouse assessed as psilocin formation at 10 mg/kg, po measured after 8 hrs by LC-MS analysis; assay type: ADME, organism-based; conditions: in vivo
Mus musculus [14] = test: Psychedelic activity in mouse assessed as head-twitch response at 1 mg/kg, po measured after 15 to 30 mins; assay type: functional, organism-based; conditions: time 15-30 min
Procedure, shortened: (§3)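 C57BL/6 mice, singly housed for 2 days, with 30-min predose chamber acclimation. Single oral 1 mg/kg dose from 100 mM DMSO stock diluted in 0.9% saline; vehicle 1% DMSO in saline. Video-recorded after dosing; head twitches scored blind per 15-min interval (reference time course) or for the 15–30 min window. n = 2–4; one-way ANOVA.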

Mus musculus [15] = test: Anxiolytic activity in non-stressed mouse assessed as reduction in marble-burying behavior by measuring decrease in number of buried marbles at 10 mg/kg, po measured after 1 day; assay type: functional, organism-based
Mus musculus [16] = test: Anxiolytic activity in non-stressed mouse assessed as reduction in marble-burying behavior by measuring decrease in number of buried marbles at 10 mg/kg, po measured upto 7 days; assay type: functional, organism-based; conditions: time <= 7.0 day
[17] = Drug metabolism in C57BL/6 mouse assessed as psilocin formation at 10 mg/kg, po measured at 24 hrs by LC-MS analysis; assay type: ADME, organism-based; conditions: in vivo
[18] = Drug metabolism in C57BL/6 mouse assessed as psilocin Cmax at 3 mg/kg, po measured upto 24 hrs by LC-MS analysis; assay type: ADME, organism-based; parameters: dose 3 mg/kg, time < 24 hrs, route po; conditions: in vivo
[19] = Drug metabolism in C57BL/6 mouse assessed as psilocin Cmax at 10 mg/kg, po measured upto 24 hrs by LC-MS analysis; assay type: ADME, organism-based; parameters: time < 24 hrs, dose 10 mg/kg, route po; conditions: in vivo
[20] = Drug metabolism in C57BL/6 mouse assessed as psilocin AUC(0 to last) at 3 mg/kg, po measured upto 24 hrs by LC-MS analysis; assay type: ADME, organism-based; parameters: time < 24 hrs, dose 3 mg/kg, route po; conditions: in vivo
[21] = Drug metabolism in C57BL/6 mouse assessed as psilocin AUC(0 to last) at 10 mg/kg, po measured upto 24 hrs by LC-MS analysis; assay type: ADME, organism-based; parameters: dose 10 mg/kg, time < 24 hrs, route po; conditions: in vivo
Mus musculus [22] = test: Psychedelic activity in mouse assessed as head-twitch response at 1 mg/kg, po measured upto 90 mins; assay type: functional, organism-based; procedure, shortened: as §3
Mus musculus [23] = test: Anxiolytic activity in mouse assessed as reduction in MCSP induced marble-burying behavior by measuring decrease in number of buried marbles at 1 mg/kg, po measured upto 7 days; assay type: functional, organism-based; conditions: time <= 7.0 day
Procedure, shortened: (§4)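 Mixed-sex C57BL/6 mice, singly housed. Stress group: 7-day mild chronic stress paradigm with corticosterone 25 μg/mL in 1% ethanol drinking water plus daily 30-min restraint over the last 5 days; controls unstressed. Single oral dose in saline with 1% DMSO at 2.5 μL/g, given 24 h after stress. 10 marbles on 5 cm bedding; % buried over 20 min on days 1 and 7. Ordinary one-way ANOVA; n = 6–11.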

[24] = Anxiolytic activity in non-stressed mouse assessed as reduction in marble-burying behavior by measuring decrease in number of buried marbles at 1 mg/kg, po measured upto 7 days; assay type: toxicity, organism-based; conditions: in vivo, 168 h, time < 7 day; procedure, shortened: as §4

Compound	Drug metabolism [1]	Drug metabolism [2]	t1/2 [5] [min]	t1/2 [6] [min]	t1/2 [7] [min]	Drug metabolism [8] [µM]	Drug metabolism [9] [µM]	Drug metabolism [10] [µM]	Drug metabolism [11] [µM]	Drug metabolism [12] [µM]	Drug metabolism [13]	Activity (Mus musculus [14])	Activity (Mus musculus [15])	t1/2 [3] [min]	t1/2 [4] [min]	also measured
CN(C)CCc1c[nH]c2cccc(OC(=O)SCc3ccccc3)c12	Dose-Dependent Effect	Metabolite_Detected	50	71	14	1.233	2.105	0	0.156	0.385	Metabolite_Notdetected	Active	Active			half-life at 2.5 µM ([3]; liver S9 fraction): 5 min; half-life at 2.5 µM ([4]; liver microsomes): 6 min; Activity (Mus musculus [16]): Active
CN(C)CCc1c[nH]c2cccc(OC(=O)c3c(F)c(F)c(F)c(F)c3F)c12	Dose-Dependent Effect		56	32	0.7	1.244	2.554	0.533	0.786	0.45	Metabolite_Notdetected	Active		1	1	
CCCCC(=O)OCOc1cccc2[nH]cc(CCN(C)C)c12	Dose-Dependent Effect	Metabolite_Detected	39	112	3	0.07	0.132	0.055	0.081	0	Metabolite_Notdetected			5	4	
CN(C)CCc1c[nH]c2cccc(OC(=O)OCC3CC3)c12	Dose-Dependent Effect	Metabolite_Detected	327	271	3	1.177	1.929	0.224	0.157	0.361		inactive		9	4	Drug metabolism [17]: Metabolite_Detected
CN(C)CCc1c[nH]c2cccc(OC(=O)CC3CC3)c12	Dose-Dependent Effect	Metabolite_Detected	104	62	1	1.343	1.89	1.384	0.927	0.778	Metabolite_Notdetected	Active	Active	3	1	
CN(C)CCc1c[nH]c2cccc(OC(=O)OCc3ccccc3)c12	Dose-Dependent Effect	Metabolite_Detected	529	211		0.084	0.114	0.044	0.038	0					113	Drug metabolism [17]: Metabolite_Detected
COc1ccc(C(=O)Oc2cccc3[nH]cc(CCN(C)C)c23)cc1	Dose-Dependent Effect	Metabolite_Detected	132	315	1	1.95	2.718	0.114	0.041	1.097	Metabolite_Notdetected	Active	Active	21	17	Activity (Mus musculus [16]): Active
CCCC(=O)OCOc1cccc2[nH]cc(CCN(C)C)c12	Dose-Dependent Effect		241	74	2	0.012	0.073	0.018	0.043	0	Metabolite_Notdetected	inactive		4	3	
CN(C)CCc1c[nH]c2cccc(OP(=O)(O)O)c12 [PSILOCYBIN]	Dose-Dependent Effect			195		0	0	0.621	0.172	0	Metabolite_Notdetected					Cmax [18]: 52.9 ng/mL; Cmax [19]: 243 ng/mL; AUClast [20]: 84.4 ng·h/mL; AUClast [21]: 397.3 ng·h/mL; Activity (Mus musculus [22]): Active; Activity (Mus musculus [23]): Active; Activity [24]: Non-Toxic
